This note sets out measurements from ChEMBL document CHEMBL1158816, “Meroterpenes from the ascidian Aplidium aff. densum” (J Nat Prod, 2005).

≈ marks a conversion by molar mass, not a printed value.

As a reminder, the MIC is the lowest concentration that inhibits growth of the organism. Low values mean greater potency, high ones weaker potency.

Assay [1] deals with Escherichia coli. Kind of assay: Antimicrobial activity against Escherichia coli by broth dilution method. Format: functional. Summed up:
(§1)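 Broth dilution per NCCLS guidelines; compounds in DMSO (at most 5% of total volume) incubated with bacteria (Institut Pasteur strains) in PB medium, 37 °C, 24 h with stirring. Growth read as optical density at 630 nm. Triplicate, averaged. Where growth was absent, medium plated on rich solid medium to tell bacteriostatic from bactericidal.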
On the technique in general: Broth dilution looks for growth in wells or tubes with falling amounts of substance.

For assay [2], the system named is Micrococcus luteus. The assay can be described thus: Antimicrobial activity against Micrococcus luteus by broth dilution method. Format: functional. Summed up: as §1
Assay [3] relates to CCRF-CEM. The assay can be described thus: Cytotoxicity against human wild type CEM cells after 72 hrs. Format: functional, cell-based. The procedure, abridged: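 CCRF-CEM (CEM-WT) acute lymphoblastic leukemia cells grown in RPMI 1640 with L-glutamine, 10% FCS, penicillin/streptomycin, 5% CO2, 37 °C. Serial dilutions in medium (10^-4 to 1 mg/mL) added to 2 × 10^5 cells/mL without medium renewal. Cells counted with a particle counter over time. IC50 taken at 72 h; triplicate, averaged.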

Turning to `CC1=CC2C(CC1)C(C)(C)OC21CC(=O)C=CC1=O` (configuration not stated) [CONIDIONE], the minimum inhibitory concentration (MIC) in assay [1] and in assay [2] was greater than 2000 µM throughout.

Regarding `CC(C)=CCCC1(C)C=Cc2cc(O)ccc2O1` (configuration not stated) [CORDIACHROMENE A], the MIC in assay [1] is greater than 2000 µM; in assay [2], 510 µM (≈ 125 µg/mL). The same compound had an IC50 in assay [3] of 30 µM.

For the compound `Cc1ccc2c(c1)-c1cc(O)ccc1OC2(C)C` [DIDEHYDROCONICOL], the MIC is greater than 2000 µM in assay [1] and 510 µM (≈ 123 µg/mL) in assay [2].

Regarding `CC1=C[C@@H]2c3cc(O)ccc3OC(C)(C)[C@@H]2CC1` [EPICONICOL], the MIC was greater than 2000 µM in assay [1] and 130 µM (≈ 31.8 µg/mL) in assay [2]. Besides, the IC50 in assay [3] amounted to 60 µmol.

Take `COC(C)(C)[C@H]1CCC(C)=C[C@H]1c1cc(O)ccc1O` [METHOXYCONIDIOL]: the minimal inhibitory concentration (MIC) in assay [1] and in assay [2] was greater than 2000 µM each time.
